Hits are enriched below; roughly 4.9% of the tested compounds scored in any of these assays.
APP 5'UTR act: activates APP 5'UTR luciferase reporter. SH-SY5Y APP 5'UTR luciferase reporter, luminescence; zero percent = DMSO vehicle wells. activation, % at 2 µM. 190,000 compounds, 1% hits. AID 1276;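 active means activation above a set limit, based on mean plus 3 SD of controls, cut at about 140% in these data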
STAT3 inh: reduces IL-6 driven STAT3 reporter signal; U3A cells, IL-6 STAT3-luciferase reporter, luminescence; host cell line lacks STAT1; inhibition, % at 5.5 µM; 190,000 compounds, 0.89% hits; AID 862;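 active means inhibition above the mean inhibition across all screened compounds plus 3 SD, cut at about 44% in these data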;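 further: 0% = DMSO only wells and 100% = 100 µM nifuroxazide control wells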
STAT1 blocker: STAT1 signaling inhibition; inhibition, % at 5.5 µM; 200,000 compounds, 0.35% hits; NIH 3T3 STAT1-luciferase reporter, IFN-gamma, luminescence;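 active means inhibition above a set limit, the mean inhibition across all tested compounds plus 3 SD, cut at about 34% in these data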;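 further: 0% = IFN-gamma with DMSO and 100% = IFN-gamma with 300 µM nifuroxazide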
NF-kB expr up: NF-kB expression increase, human neuronal cells; NF-kB reporter expression; hits give high values; fold change at 12.5 µM; 190,000 compounds, 1.6% hits; AID 1239; in the data active means fold change above about 3.3
STAT3 activator: increases IL-6 driven STAT3 reporter signal. U3A cells, IL-6 STAT3-luciferase reporter, luminescence; 100% = signal with IL-6 EC80 alone. activation (% of control), % at 5.6 µM. 190,000 compounds, 0.91% hits. AID 871;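 active means activation above the screen-wide mean of compound activation plus 3 SD, cut at about 130% in these data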;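 further: 0% = background luminescence of wells with medium and substrate only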
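Test system: Human STAT1-deficient U3A cells with stable STAT3-luciferase reporter | Also added: Interleukin-6, 33 ng/mL | Timing: Compound pre-incubation 1 h before IL-6, then 6 h stimulation at 37 °C | Technique: Luciferase reporter luminescence | Read-out: Percent of IL-6-only median luminescence | Benchmarks: IL-6-only wells as 100% reference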
STAT1 act: activators of IFN-gamma induced STAT1 signaling. NIH 3T3 STAT1-luciferase reporter, luminescence; 100% = IFN-gamma alone, no compound. activation (% of control), % at 5.5 µM. 200,000 compounds, 2.6% hits. AID 932;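 active means activation above the screen-wide mean activation plus 3 SD, cut at about 130% in these data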;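 further: raw ratio to IFN-gamma control signal so 100% means no change and 0% no light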
* hit, by the source's call.

For Cc1cccc(NC(=O)Nc2cccc(C)n2)n1 the results were APP 5'UTR act 18, STAT3 inh 15, STAT1 blocker -12, NF-kB expr up 1.5, STAT3 activator 91 and STAT1 act 111.
Screening Cn1ccnc1SCC(=O)Nc1ccc2ccccc2c1 returned APP 5'UTR act 105, STAT3 inh 35, STAT1 blocker -37, NF-kB expr up 4.4*, STAT3 activator 74 and STAT1 act 140*.
For CCCCCCOc1ccc(OC(=O)c2ccncc2)cc1 the results were APP 5'UTR act 3, STAT3 inh 15, STAT1 blocker -2, NF-kB expr up 9.9*, STAT3 activator 91 and STAT1 act 96.
Cc1csc(NC(=O)c2ccc(N3CCCC3=O)cc2)n1 was read as APP 5'UTR act 47, STAT3 inh 89*, STAT1 blocker 65*, NF-kB expr up 1.4, STAT3 activator 25 and STAT1 act 39.
Screening COC(=O)c1cc(-c2cccs2)[nH]n1 returned APP 5'UTR act 12, STAT3 inh 15, STAT1 blocker -5, NF-kB expr up 1.5, STAT3 activator 90 and STAT1 act 104.
O=C(CSc1nnc2ccccn12)Nc1ccc2c(c1)OCCO2 was read as APP 5'UTR act 39, STAT3 inh 0, STAT1 blocker -45, NF-kB expr up 1.8, STAT3 activator 104 and STAT1 act 139*.
For O=C(CSc1ccc(-c2ccccn2)nn1)c1ccccc1 the results were APP 5'UTR act 39, STAT3 inh 3, STAT1 blocker -27, NF-kB expr up 1.6, STAT3 activator 102 and STAT1 act 123.
CC(=O)OC(C(=O)NCc1ccc(F)cc1)c1ccccn1 (configuration not stated) was read as APP 5'UTR act -3, STAT3 inh 0, STAT1 blocker 4, NF-kB expr up 0.93, STAT3 activator 104 and STAT1 act 97.
For Cc1cc(C)c(S(=O)(=O)/N=C2/C=C(Sc3ncn[nH]3)C(=O)c3ccccc32)cc1C the results were APP 5'UTR act -89, STAT3 inh -55, STAT1 blocker 1, NF-kB expr up 0.46, STAT3 activator 143* and STAT1 act 99.
Screening C/C=C/COC(=O)c1[nH]c2c(c1C)C(=O)CC(c1ccco1)C2 (configuration not stated) returned APP 5'UTR act -95, STAT3 inh 3, STAT1 blocker 15, NF-kB expr up 1.9, STAT3 activator 102 and STAT1 act 87.
Screening CC1(C)CC(=O)c2c(oc3ccc(NS(=O)(=O)c4cccc5cccnc45)cc23)C1 returned APP 5'UTR act -1, STAT3 inh 17, STAT1 blocker -5, NF-kB expr up 0.8, STAT3 activator 95 and STAT1 act 104.
For O=C(/C=C/c1ccc2c(c1)OCO2)Nc1ccc(Cl)cn1 the results were APP 5'UTR act 162*, STAT3 inh 31, STAT1 blocker -32, NF-kB expr up 3, STAT3 activator 77 and STAT1 act 132*.
Screening CCn1cnc2cc(NCc3nc4ccccc4n3C)ccc21 returned APP 5'UTR act 146*, STAT3 inh 22, STAT1 blocker -26, NF-kB expr up 5.5*, STAT3 activator 86 and STAT1 act 124.
For C/C(=N/NC(=O)c1cnccn1)c1cccs1 the results were APP 5'UTR act 27, STAT3 inh -2, STAT1 blocker -39, NF-kB expr up 2, STAT3 activator 103 and STAT1 act 135*.
For CCN(CC)c1ccc2c(c1)OC(N)=C(C#N)C2c1cccnc1 (configuration not stated) the results were APP 5'UTR act -94, STAT3 inh 0, STAT1 blocker 13, NF-kB expr up 3.5*, STAT3 activator 106 and STAT1 act 88.
COc1cc(/C=N/NC(=O)CCN2CCN(C(c3ccccc3)c3ccccc3)CC2)ccc1O was read as APP 5'UTR act -1, STAT3 inh -8, STAT1 blocker 0, NF-kB expr up 0.9, STAT3 activator 103 and STAT1 act 100.
Screening Cn1nc(-c2ccc(Cl)cc2)c2cc(C(=O)N3CCN(c4ccccn4)CC3)sc21 returned APP 5'UTR act -11, STAT3 inh 7, STAT1 blocker 10, NF-kB expr up 0.35, STAT3 activator 101 and STAT1 act 91.
Cc1ccc(C(=O)Nc2ccccc2N2CCCCC2)cc1[N+](=O)[O-] was read as APP 5'UTR act -7, STAT3 inh 4, STAT1 blocker 1, NF-kB expr up 1.3, STAT3 activator 100 and STAT1 act 99.
`Cc1ccc(CNC(=O)N[C@@H](Cc2ccccc2)C(=O)O)cc1` gave APP 5'UTR act 0, STAT3 inh -3, STAT1 blocker -4, NF-kB expr up 1.2, STAT3 activator 106 and STAT1 act 104.
`S=C(Nc1ccccc1Oc1ccccc1)Nc1cccc(Cl)c1Cl` gave APP 5'UTR act 14, STAT3 inh 27, STAT1 blocker 7, NF-kB expr up 1.3, STAT3 activator 79 and STAT1 act 93.
`CCOC(=O)CCn1nc(-c2ccc(Cl)cc2)cc1N` gave APP 5'UTR act 46, STAT3 inh 12, STAT1 blocker -42, NF-kB expr up 2.4, STAT3 activator 94 and STAT1 act 138*.
`C/C=C/c1ccc(OCC(=O)OCc2csc(Nc3ccc(C)cc3)n2)c(OC)c1` gave APP 5'UTR act 10, STAT3 inh 16, STAT1 blocker -12, NF-kB expr up 1.8, STAT3 activator 86 and STAT1 act 110.
Screening COc1ccc(/C=N/N(C(C)=O)c2nc(-c3ccc(C)cc3)cs2)cc1 returned APP 5'UTR act -2, STAT3 inh 17, STAT1 blocker -2, NF-kB expr up 1.2, STAT3 activator 88 and STAT1 act 102.
`Cn1c(O)c(N=NC(=O)c2ccccc2O)c2ccccc21` gave APP 5'UTR act 216*, STAT3 inh -24, STAT1 blocker -34, NF-kB expr up 3.1, STAT3 activator 125 and STAT1 act 130*.
`Nc1nnc(CC(=O)N/N=C/c2cccc(OCCOc3ccccc3)c2)s1` gave APP 5'UTR act 90, STAT3 inh -8, STAT1 blocker -31, NF-kB expr up 1.5, STAT3 activator 111 and STAT1 act 129*.
`Cc1nn(-c2nc3ccccc3s2)c(C)c1Oc1ccccc1O` gave APP 5'UTR act 184*, STAT3 inh -20, STAT1 blocker 5, NF-kB expr up 2.6, STAT3 activator 123 and STAT1 act 95.
`CS(=O)(=O)c1ccc(C(=O)OCc2nnc(-c3ccc(Cl)cc3)o2)cc1[N+](=O)[O-]` gave APP 5'UTR act -19, STAT3 inh 11, STAT1 blocker 14, NF-kB expr up 8.4*, STAT3 activator 93 and STAT1 act 87.
O=[N+]([O-])c1cc(O)c2ncccc2c1 was read as APP 5'UTR act -29, STAT3 inh -27, STAT1 blocker 5, NF-kB expr up 5.8*, STAT3 activator 128 and STAT1 act 97.
